The values that follow come from ChEMBL document CHEMBL1134773, “Design and synthesis of potent and selective alpha(4)beta(7) integrin antagonists” (J Med Chem, 2001).

This assay deals with Integrin alpha-4/beta-7 (Homo sapiens) (UniProt P13612+P26010). The assay is described as follows: Ability to inhibit adhesion of alpha4-beta7 integrin expressing 38-beta7 lymphoma cells to chinese hamster ovary (CHO) cells stably transfected with MAdCAM-1. It is filed as cell-based. The essentials:
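38-β7 lymphoma cells (α4β7+) labelled 30 min at 37 °C with 12 μg/mL H33342, then 8×10^5/mL in buffer with 1.0 mM Ca2+/Mg2+. Preincubated 10 min at 37 °C with peptide at 1 mg/mL final. Allowed to adhere 30 min at 37 °C to confluent MAdCAM-1-transfected CHO monolayers (seeded 24 h before). Nonadherent cells removed by inverse centrifugation. Result given as % of medium control, mean of two experiments.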

Consider `CC(C)C[C@@H]1NC(=O)[C@@H](Cc2ccc(O)cc2)NC(=O)[C@H]2CCCN2C(=O)[C@@H](CCCCN)NC(=O)[C@H]([C@@H](C)O)NC(=O)[C@@H](CC(=O)O)NC1=O`, for which the Adhesion worked out at 81%. Under `CC(C)C[C@@H]1NC(=O)[C@@H]2Cc3ccccc3CN2C(=O)[C@H]2CCCN2C(=O)[C@@H](CC(=O)O)NC(=O)[C@H]([C@@H](C)O)NC(=O)[C@@H](CC(=O)O)NC1=O` stands 9%; under `CC(C)C[C@@H]1NC(=O)[C@@H](CC(=O)O)NC(=O)[C@H]2CCCN2C(=O)[C@@H](Cc2ccc(O)cc2)NC(=O)[C@H]([C@@H](C)O)NC(=O)[C@@H](CC(=O)O)NC1=O`, 76%. Under `CC(C)C[C@@H]1NC(=O)[C@@H](Cc2ccccc2)NC(=O)[C@H]2CCCN2C(=O)[C@@H](CCCCN)NC(=O)[C@H]([C@@H](C)O)NC(=O)[C@@H](CC(=O)O)NC1=O` stands 85%; under `C[C@H]1NC(=O)[C@H]2CCCN2C(=O)[C@@H](CC(=O)O)NC(=O)[C@H]([C@@H](C)O)NC(=O)[C@@H](CC(=O)O)NC(=O)[C@H](c2ccccc2)NC1=O`, 98%; under `CC(C)C[C@@H]1NC(=O)[C@@H](C)NC(=O)[C@@H](Cc2ccccc2)NC(=O)[C@@H](CC(=O)O)NC(=O)[C@H]([C@@H](C)O)NC(=O)[C@@H](CC(=O)O)NC1=O`, 63%. For the compound `CC[C@H](C)[C@H]1NC(=O)[C@H](C)NC(=O)[C@@H](C)NC(=O)[C@H]([C@@H](C)O)NC(=O)[C@@H](CC(=O)O)NC1=O` (stereo in doubt; P6), the Adhesion worked out at 63%. Under `CC(C)C[C@@H]1NC(=O)[C@@H](CCCN=C(N)N)NC(=O)[C@H]2CCCN2C(=O)[C@@H](C)NC(=O)[C@H]([C@@H](C)O)NC(=O)[C@@H](CC(=O)O)NC1=O` stands 26%; under `CC(C)C[C@@H]1NC(=O)[C@H]2CCCN2C(=O)[C@H](C)NC(=O)[C@@H](C)NC(=O)[C@H]([C@@H](C)O)NC(=O)[C@@H](CC(=O)O)NC1=O`, 30%. With `CC(C)C[C@@H]1NC(=O)[C@@H]([C@@H](C)O)NC(=O)[C@H]2CCCN2C(=O)[C@@H](C)NC(=O)[C@H]([C@@H](C)O)NC(=O)[C@@H](CC(=O)O)NC1=O`, the Adhesion amounted to 49%. Under `CC(C)C[C@@H]1NC(=O)[C@@H](C)NC(=O)[C@H]2CCCN2C(=O)[C@@H](CC(=O)O)NC(=O)[C@H](C(C)C)NC(=O)[C@@H](CC(=O)O)NC1=O` stands 40%. In the case of `CC(C)C[C@@H]1NC(=O)[C@@H](Cc2ccc(C(=O)c3ccccc3)cc2)NC(=O)[C@H]2CCCN2C(=O)[C@@H](CC(=O)O)NC(=O)[C@H]([C@@H](C)O)NC(=O)[C@@H](CC(=O)O)NC1=O` it was 10%; in that of `CC(C)C[C@@H]1NC(=O)[C@@H](C)NC(=O)[C@H]2CCCN2C(=O)[C@@H](CC(=O)O)NC(=O)[C@H]([C@@H](C)O)NC(=O)[C@@H](CC(=O)O)NC1=O`, 47%; in that of `CC(C)C[C@@H]1NC(=O)[C@H]2CCCN2C(=O)[C@@H](C)NC(=O)[C@H]([C@@H](C)O)NC(=O)[C@@H](CC(=O)O)NC1=O`, 74%. Under `CC(C)[C@@H]1NC(=O)[C@@H](C)NC(=O)[C@H]2CCCN2C(=O)[C@@H](C)NC(=O)[C@H]([C@@H](C)O)NC(=O)[C@@H](CC(=O)O)NC1=O` stands 97%; under `CC(C)C[C@@H]1NC(=O)[C@@H](C)NC(=O)[C@H]2CCCN2C(=O)[C@@H](C)NC(=O)[C@H]([C@@H](C)O)NC(=O)[C@@H](CC(=O)O)NC1=O`, 7%.

`CC(C)C[C@@H]1NC(=O)C(C2CCCCC2)NC(=O)[C@H]2CCCN2C(=O)[C@@H](CC(=O)O)NC(=O)[C@H]([C@@H](C)O)NC(=O)[C@@H](CC(=O)O)NC1=O` (stereo not given in full) gave an Adhesion of 58%. In the case of `CC(C)C[C@@H]1NC(=O)[C@@H](C)NC(=O)[C@H]2CCCN2C(=O)[C@@H](C)NC(=O)[C@H](C(C)C)NC(=O)[C@@H](CC(=O)O)NC1=O` it was 50%.

`CC(C)C[C@@H]1NC(=O)[C@@H](CCC(=O)O)NC(=O)[C@H]2CCCN2C(=O)[C@@H](C)NC(=O)[C@H]([C@@H](C)O)NC(=O)[C@@H](CC(=O)O)NC1=O` showed an Adhesion of 65%. Under `CC(C)C[C@@H]1NC(=O)[C@@H](CC(=O)O)NC(=O)[C@H]2CCCN2C(=O)[C@@H](C)NC(=O)[C@H]([C@@H](C)O)NC(=O)[C@@H](CC(=O)O)NC1=O` stands 115%. Under `CC(C)C[C@@H]1NC(=O)[C@@H](CC(=O)O)NC(=O)[C@H]2CCCN2C(=O)[C@@H](Cc2ccccc2)NC(=O)[C@H]([C@@H](C)O)NC(=O)[C@@H](CC(=O)O)NC1=O` stands 100%. On to `C[C@H]1NC(=O)[C@H]2CCCN2C(=O)[C@@H](CC(=O)O)NC(=O)[C@H]([C@@H](C)O)NC(=O)[C@@H](CC(=O)O)NC(=O)[C@H](Cc2ccccc2)NC1=O`, for which the Adhesion was 102%. Under `CC(C)C[C@@H]1NC(=O)[C@@H](CC(=O)O)NC(=O)[C@@H](Cc2ccccc2)NC(=O)[C@@H](C)NC(=O)[C@H]([C@@H](C)O)NC(=O)[C@@H](CC(=O)O)NC1=O` stands 86%. `CC(C)C[C@@H]1NC(=O)[C@H](C)NC(=O)[C@H]2CCCN2C(=O)[C@H]([C@@H](C)O)NC(=O)[C@@H](CC(=O)O)NC1=O` yielded an Adhesion of 89%. Under `CC(C)C[C@@H]1NC(=O)[C@@H](C)NC(=O)[C@H]2CCCN2C(=O)[C@@H](C)NC(=O)[C@H](CO)NC(=O)[C@@H](CC(=O)O)NC1=O` stands 90%; under `C[C@H]1NC(=O)[C@H]2CCCN2C(=O)[C@@H](CC(=O)O)NC(=O)[C@H]([C@@H](C)O)NC(=O)[C@@H](CC(=O)O)NC(=O)[C@@H](c2ccccc2)NC1=O`, 114%.

In the case of `CC(C)C[C@@H]1NC(=O)[C@@H](C)NC(=O)[C@H](C)NC(=O)[C@H]2CCCN2C(=O)[C@H]([C@@H](C)O)NC(=O)[C@@H](CC(=O)O)NC1=O`, the Adhesion was found to be 111%. In the case of `CC(C)C[C@@H]1NC(=O)[C@@H](CC(=O)O)NC(=O)[C@@H](CC(=O)O)NC(=O)[C@@H](C)NC(=O)[C@H]([C@@H](C)O)NC(=O)[C@@H](CC(=O)O)NC1=O` it was 99%; in that of `CC(C)C[C@@H]1NC(=O)[C@@H](CC(=O)O)NC(=O)[C@H]2CCCN2C(=O)[C@@H](CCCCN)NC(=O)[C@H]([C@@H](C)O)NC(=O)[C@@H](CC(=O)O)NC1=O`, 102%; in that of `CC(C)C[C@@H]1NC(=O)[C@@H](Cc2ccccc2)NC(=O)[C@@H](Cc2ccccc2)NC(=O)[C@@H](CC(=O)O)NC(=O)[C@H]([C@@H](C)O)NC(=O)[C@@H](CC(=O)O)NC1=O`, 56%. In turn, `CC[C@H](C)[C@@H]1NC(=O)[C@H](C)NC(=O)[C@@H](C)NC(=O)[C@H]([C@@H](C)O)NC(=O)[C@@H](CC(=O)O)NC1=O` yielded an Adhesion of 137%.

Consider `CC(C)C[C@@H]1NC(=O)[C@@H](C)NC(=O)[C@H]2CCCN2C(=O)[C@@H](C)NC(=O)CNC(=O)[C@@H](CC(=O)O)NC1=O`, for which the Adhesion came to 91%. In the case of `CC[C@H](C)[C@H]1NC(=O)[C@H](C)NC(=O)[C@@H](C)NC(=O)[C@H]([C@@H](C)O)NC(=O)[C@@H](CC(=O)O)NC1=O` (stereo in doubt; P1) it was 100%; in that of `CSCC[C@H]1NC(=O)[C@H]([C@@H](C)O)NC(=O)[C@@H](CC(=O)O)NC(=O)[C@H](CC(C)C)NC(=O)[C@@H](CC(=O)O)NC(=O)[C@H]2CCCN2C1=O`, 83%. For the compound `C[C@H]1NC(=O)[C@H]2CCCN2C(=O)[C@@H](C)NC(=O)[C@H]([C@@H](C)O)NC(=O)[C@@H](CC(=O)O)NC(=O)CNC1=O`, the Adhesion was found to be 105%.
